The results in this text go back to ChEMBL document CHEMBL3808356, “Dihydrochelerythrine and its derivatives: Synthesis and their application as potential G-quadruplex DNA stabilizing agents” (Bioorg Med Chem, 2016).

The structures appear in SMILES notation. Active and inactive are the calls of the source. The rule behind the calls is not given here.

The nature of test [1]: Antiproliferative activity against human HCT116 cells assessed as reduction in cell viability at 15 uM after 72 hrs by MTT assay relative to control. It is filed as functional, HCT-116. An outline of the steps: (§1)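 Human cancer lines from ATCC, cultured per supplier instructions; ~5000 cells/well seeded 24 h before treatment at 37 °C, CO2. Exposed to vehicle (0.5% DMSO) or serially diluted compound (0.1 to 15 or 20 µM) for 72 h at 37 °C. MTT 100 µg added, 4 h at 37 °C; formazan dissolved in DMSO, absorbance 570 nm. Percent inhibition vs vehicle wells; triplicate, mean ± SEM.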
A general note: Tetrazolium dyes change colour on reduction, which living cells bring about.

The subject of test [2] is MDA-MB-231. Briefly: Antiproliferative activity against human MDA-MB-231 cells assessed as reduction in cell viability at 15 uM after 72 hrs by MTT assay relative to control. The test is classed as functional. In outline:
as §1

Test [3] has as its system HeLa. Briefly: Antiproliferative activity against human HeLa cells at 0.1 to 20 uM after 72 hrs by MTT assay. It is filed as functional, cell-based. An outline of the steps:
as §1

Test [4] has as its system A-431. Briefly: Antiproliferative activity against human A431 cells assessed as reduction in cell viability at 15 uM after 72 hrs by MTT assay relative to control. The test is classed as functional, cell-based. An outline of the steps: as §1
The nature of test [5]: Binding affinity to telomeric DNA (unknown origin) assessed as change in melting temperature at 50 uM by circular dichroism spectroscopic analysis in presence of K+ ion. An outline of the steps:
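CD melting: telomeric DNA 10 µM in 10 mM lithium cacodylate pH 7.2 with 10 mM KCl, 90 mM LiCl, plus ligand. Ellipticity followed against temperature; ΔTm taken as Tm with ligand minus Tm of DNA alone.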

A short description of test [6]: Binding affinity to c-myc G-quadruplex DNA (unknown origin) assessed as change in melting temperature at 50 uM by circular dichroism spectroscopic analysis. An outline of the steps: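 CD melting: c-MYC DNA 10 µM strand in 10 mM lithium cacodylate pH 7.2, 1 mM KCl, 99 mM LiCl. Annealed 95 °C 5 min, cooled slowly to room temperature, then 5 equiv ligand (50 µM) added and incubated overnight. Ellipticity at 263 nm, 20–95 °C at 1 °C/min. Sigmoidal Boltzmann fit; ΔTm = Tm(DNA+ligand) − Tm(DNA).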
For orientation: Circular dichroism is the unequal absorption of left and right circularly polarised light.

The test system of test [7] is PC-3. In words: Antiproliferative activity against human PC3 cells at 0.1 to 20 uM after 72 hrs by MTT assay. The test is classed as functional, cell-based. In outline:
as §1

Test [8] can be described thus: Binding affinity to c-myc G-quadruplex DNA (unknown origin) assessed as stabilization of preformed parallel topology at 1 to 6 molar equivalents by circular dichroism spectroscopic analysis in absence of metal ion. An outline of the steps:
(§2)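 CD titration of promoter quadruplex DNA (12.5 µM strand) in 50 mM Tris-HCl pH 7.2, no added monovalent cations. Ligand from 5 mM DMSO stock added stepwise by molar equivalents. Spectra 220–320 nm, 1 mm path, 25 °C, 100 nm/min, 2 s response, average of 3 scans. Ellipticity change at ~260 nm (positive) and ~240 nm (negative) followed.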

The nature of test [9]: Binding affinity to c-Kit1 G-quadruplex DNA (unknown origin) assessed as stabilization of preformed parallel topology up to 5 molar equivalents by circular dichroism spectroscopic analysis in absence of metal ion. In outline:
as §2

The test system of test [10] is A549. In words: Antiproliferative activity against human A549 cells at 0.1 to 20 uM after 72 hrs by MTT assay. It is filed as functional, cell-based. In outline: as §1
The subject of test [11] is A-431. In words: Antiproliferative activity against human A431 cells assessed as reduction in cell viability at 20 uM after 72 hrs by MTT assay relative to control. The test is classed as functional. Conditions: A-431, 72 h. An outline of the steps: as §1
The nature of test [12]: Binding affinity to c-myc G-quadruplex DNA (unknown origin) assessed as stabilization of preformed parallel topology up to 5 molar equivalents by circular dichroism spectroscopic analysis in absence of metal ion. An outline of the steps:
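Ligand added from a 5 mM DMSO stock up to 5 equiv. Scanned 220–320 nm, 1.0 mm cuvette, 100 nm/min, 25 °C. Each spectrum is the average of 3 scans.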

For test [13], the system named is MDA-MB-231. Briefly: Antiproliferative activity against human MDA-MB-231 cells assessed as reduction in cell viability at 20 uM after 72 hrs by MTT assay relative to control. The test is classed as functional. Conditions: MDA-MB-231, 72 h. An outline of the steps: as §1
Test [14] in a line: Binding affinity to c-myc G-quadruplex DNA (unknown origin) incubated for 30 mins by Taq DNA polymerase stop assay. In outline:
(§3)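 Taq polymerase stop assay. 32P-labelled primer plus 50 nM cold primer annealed to 100 nM template carrying c-MYC quadruplex or mutated c-MYC sequence. Ligand 0–80 µM, 30 min at room temperature, then 0.5 U Taq, 55 °C for 30 min. Products run on 15% denaturing PAGE and phosphorimaged. Normalised % stop product plotted against ligand concentration; IC50 is 50% stop. Two independent experiments.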

Test [15] in a line: Binding affinity to duplex DNA (unknown origin) assessed as change in melting temperature at 50 uM by circular dichroism spectroscopic analysis. In outline:
(§4)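 CD melting of 10 µM DNA strand in 10 mM lithium cacodylate pH 7.2 with 90 mM LiCl and 10 mM KCl (c-KIT1 and duplex). c-KIT1 annealed at 95 °C for 5 min, slowly cooled, then given 5 equiv ligand (50 µM) overnight. Ellipticity read at 263 nm, 1 °C/min from 15–95 °C for c-KIT1. Sigmoidal Boltzmann fit. ΔTm = Tm(DNA+ligand) − Tm(DNA).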

Test [16] is described as follows: Binding affinity to c-myc G-quadruplex DNA (unknown origin) by UV-visible absorption spectroscopic analysis. An outline of the steps: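 UV–vis titration, 225–600 nm, 10 mm cuvette. Ligand at 30 µM in 100 mM KCl, 10 mM lithium cacodylate pH 7.2 was titrated to saturation with c-MYC DNA pre-annealed in the same buffer (95 °C 5 min, slow cooling). Binding constant from a half-reciprocal fit; mean of 3 independent experiments.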

A short description of test [17]: (§5) Antiproliferative activity against human HCT116 cells assessed as reduction in cell viability at 20 uM after 72 hrs by MTT assay relative to control. The test is classed as functional. Conditions: HCT-116, 72 h. An outline of the steps:
as §1

The nature of test [18]: Binding affinity to c-myc DNA mutant (unknown origin) up to 80 uM incubated for 30 mins by Taq DNA polymerase stop assay. In outline:
as §3

A short description of test [19]: Binding affinity to c-Kit1 G-quadruplex DNA (unknown origin) assessed as change in melting temperature at 50 uM by circular dichroism spectroscopic analysis. An outline of the steps: as §4
The test system of test [20] is HCT-116. Described as §5. The test is classed as functional. An outline of the steps:
as §1

With `COc1ccc2c(c1OC)C(CC(C)=O)N(C)c1c-2ccc2cc3c(cc12)OCO3` (racemic) [listing 1 of 2 here], the inhibition – broadly, the change of the read-out against control, counted positive when it falls – at 15 µM in [1] (Homo sapiens, HCT-116, 72 h) was 28.7%; in [2] (Homo sapiens, MDA-MB-231, 72 h), 16.1%.

For the molecule `COc1ccc2c(c1OC)C(CC(C)=O)N(C)c1c-2ccc2cc3c(cc12)OCO3` (racemic) [listing 2 of 2 here], the result in test [3], in [7], in [9] and in test [10] was inactive. Moreover, the inhibition result in test [4] is “inactive”. In addition, the thermal shift (ΔTm) – broadly, the shift of the melting midpoint relative to a reference – is 1 °C in test [5] and 2.6 °C in test [6]. In addition, in [8], the outcome was Active.

For `COc1ccc2c(c1OC)C(CC(C)=O)N(C)c1c-2ccc2cc3c(cc12)OCO3` (single isomer, unassigned; (+)) [listing 1 of 2 here], the “inhibition (INH)” value came to 47.84% in test [1] and 24.3% in test [2].

With `COc1ccc2c(c1OC)C(CC(C)=O)N(C)c1c-2ccc2cc3c(cc12)OCO3` (single isomer, unassigned; (+)) [listing 2 of 2 here], the outcome in test [3], in [7] and in test [10] was inactive. The inhibition result in test [4] is “inactive”.

Take `COc1ccc2c(c1OC)C(CC(C)=O)N(C)c1c-2ccc2cc3c(cc12)OCO3` (stereo in doubt) [listing 1 of 2 here]: the “inhibition (INH)” value in test [1] is on record as 36.88%; in test [2], 20.81%.

`COc1ccc2c(c1OC)C(CC(C)=O)N(C)c1c-2ccc2cc3c(cc12)OCO3` (stereo in doubt) [listing 2 of 2 here]: the outcome in test [3], in test [7] and in test [10] was inactive. Moreover, the inhibition entry in test [4] is “inactive”.

For the molecule `COc1ccc2c(c[n+](C)c3c4cc5c(cc4ccc23)OCO5)c1OC` [CHELERYTHRINE], the inhibition at 20 µM in test [11], in [13] and in [17] was 100% in each case. Further, the outcome in test [12] and in [9] was Active. Further, the Activity entry in [14] is “Dose-dependent effect”. Besides, the 50% inhibitory concentration (IC50) (as a rule, the midpoint of a concentration-inhibition curve) in [14] turned out to be 6.6 µM. Further, the ΔTm in [15] was 0.1 °C; in test [6], 19.6 °C; in test [19] it was 24.3 °C. For the same molecule, in test [16], the K came to 7.35 ×10⁵ /M. Besides, the result in test [18] was inactive.

`COc1ccc2c(c1OC)CN(C)c1c-2ccc2cc3c(cc12)OCO3` [DIHYDROCHELERYTHRINE]: the outcome in test [3], in [7], in [18] and in test [10] was inactive. For the same molecule, the inhibition at 20 µM is 30.4% in test [11] and 8.65% in test [13]. Further, the outcome in [12] and in [9] was Active. Besides, the Activity entry in test [14] is “Dose-dependent effect”. Moreover, in test [14], the IC50 stood at 5.8 µM. Further, the thermal shift (ΔTm) in test [15] was -1 °C; in test [6], 24 °C; in test [19] it was 17.6 °C. For the same molecule, the K in [16] stood at 5.5 ×10⁵ /M. For the same molecule, the inhibition entry in test [20] was “inactive”.

Take `COc1cccc2c1C(=O)c1c(O)c3c(c(O)c1C2=O)C[C@@](O)(C(=O)CO)C[C@@H]3O[C@H]1C[C@H](N)[C@H](O)[C@H](C)O1` [DOXORUBICIN]: the inhibition at 20 µM in test [11] came to 98.1%; in test [13], 92.7%; in [17], 98%.
